This is an account of results in ChEMBL document CHEMBL1138093, “C-(4,5,6-trimethoxyindan-1-yl)methanamine: a mescaline analogue designed using a homology model of the 5-HT2A receptor” (J Med Chem, 2006).

For experiment [1], the target named is T1, 5-hydroxytryptamine receptor 2A (Rattus norvegicus, UniProt P14842). Description: (§1) Activity at rat 5HT2A receptor assessed as 5-HT-stimulated IP3 accumulation. Type of experiment: functional. An outline of the steps: (§2)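 Rat 5-HT2A-expressing stable cell line, seeded and assayed at 70% confluence. Cells were labeled 18-20 h with [3H]myoinositol at 1.0 µCi/mL, then pretreated 15 min with 10 µM pargyline/10 mM LiCl. Drug exposure was 30 min at 37 °C under 5% CO2. The assay was stopped with 10 mM formic acid, and [3H]inositol phosphates were isolated on Dowex-1 columns.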
T1 sequence (P14842 whole entry): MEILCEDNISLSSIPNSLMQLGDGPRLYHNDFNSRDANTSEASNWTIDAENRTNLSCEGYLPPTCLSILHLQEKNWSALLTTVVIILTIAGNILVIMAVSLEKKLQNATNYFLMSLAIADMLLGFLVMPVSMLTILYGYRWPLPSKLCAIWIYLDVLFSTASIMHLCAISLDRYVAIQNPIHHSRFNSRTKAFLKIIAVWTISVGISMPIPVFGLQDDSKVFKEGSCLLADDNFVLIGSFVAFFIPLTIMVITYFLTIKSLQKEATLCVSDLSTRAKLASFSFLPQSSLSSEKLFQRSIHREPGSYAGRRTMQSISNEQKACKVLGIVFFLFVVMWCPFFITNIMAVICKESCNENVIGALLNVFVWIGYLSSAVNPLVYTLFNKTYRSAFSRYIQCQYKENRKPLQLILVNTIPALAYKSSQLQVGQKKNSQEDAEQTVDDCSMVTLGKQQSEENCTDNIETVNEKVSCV

Experiment [2] deals with 5-hydroxytryptamine receptor 2A (Rattus norvegicus) (UniProt P14842). The description is as §1. Type of experiment: functional. An outline of the steps: as §2
Chain of 5-hydroxytryptamine receptor 2A (Rattus norvegicus) (P14842 whole entry): as above
Experiment [3] has as its target T1, 5-hydroxytryptamine receptor 2A. Description: Displacement of [125I]DOI from rat 5HT2A receptor. Put shortly:
(§3)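 Stably transfected cells expressing rat 5-HT2A or 5-HT2C were serum-starved 5 h and pelleted. Binding used 50 mM Tris, 0.5 mM EDTA, 10 mM MgCl2, pH 7.4, incubated 60 min at 25 °C. Bound was separated by filtration onto PEI-soaked GF/B filters, then scintillation counting. Values came from competition curves.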

The target in experiment [4] is T2, 5-hydroxytryptamine receptor 2C (Rattus norvegicus, UniProt P08909).
T2 sequence (P08909 whole entry): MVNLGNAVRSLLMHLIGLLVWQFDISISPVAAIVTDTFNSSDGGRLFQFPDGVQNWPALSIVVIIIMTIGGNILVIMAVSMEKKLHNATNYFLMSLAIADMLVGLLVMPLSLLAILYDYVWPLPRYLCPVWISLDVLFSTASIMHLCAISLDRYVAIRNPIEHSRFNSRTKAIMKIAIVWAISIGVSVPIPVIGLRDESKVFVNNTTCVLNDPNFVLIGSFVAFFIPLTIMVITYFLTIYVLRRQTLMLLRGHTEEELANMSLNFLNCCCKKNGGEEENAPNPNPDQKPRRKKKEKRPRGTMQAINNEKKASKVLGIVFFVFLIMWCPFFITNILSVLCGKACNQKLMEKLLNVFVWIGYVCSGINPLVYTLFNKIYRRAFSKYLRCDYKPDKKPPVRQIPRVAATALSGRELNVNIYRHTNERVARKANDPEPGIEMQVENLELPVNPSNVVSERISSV
Description: Displacement of [125I]DOI from rat 5HT2C receptor. An outline of the steps: as §3
On the technique in general: In a radioligand displacement assay an active substance lowers the binding of a labelled ligand.

Another experiment is filed under the species Rattus norvegicus. The experiment is described as follows: Hallucinogenic activity in rat. The class given is functional. The note with it: for ED50: Rattus norvegicus. Put shortly:
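Rats were trained to discriminate saline from LSD tartrate (186 nmol/kg ip). The read-out was presses on the drug lever. […] At least 59% gave partial substitution.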

SMILES strings stand for the structures.

As usually defined, the EC50 is the concentration giving half of the maximal effect. For orientation: Ki means the dissociation constant of the complex between target and ligand, obtained from inhibition or displacement. A low value points to tighter binding. In the case of `COc1cc2c(c(OC)c1OC)CC[C@@H]2CN`, the concentration giving a half-maximal response (EC50) in experiment [1] is greater than 50000 nM. Moreover, the Activity in experiment [2] is 59%. The compound also showed an inhibition constant (Ki) in experiment [3] of 1120 nM.
For `COc1cc2c(c(OC)c1OC)CC[C@H]2CN`, the EC50 in experiment [1] is 3200 nM. The Activity in experiment [2] came out at 88%. Also, in experiment [3], the inhibitory constant (Ki) is 69 nM.
As for `COc1cc2c(c(OC)c1OC)CCC2CN` (racemic), the inhibition constant Ki in experiment [4] was 60 nM; in experiment [3] it was 130 nM. In addition, in experiment [1], the concentration giving a half-maximal response (EC50) was 6100 nM. The Activity in experiment [2] stood at 83%. Also, in the experiment listed under Rattus norvegicus, the ED5 was 6.6 µmol/kg.
One may read the ED50 as the dose at which the effect has come halfway, by size or by number of responders. Read a low ED50 as greater potency. In the case of `CCN(CC)C(=O)[C@@H]1C=C2c3cccc4[nH]cc(c34)C[C@H]2N(C)C1` [LYSERGIDE], in experiment [2], the Activity is 20%. Moreover, it took a dose of 0.037 µmol/kg to reach the 50% effect level in the experiment listed under Rattus norvegicus (ED50).
Regarding `COc1cc(CCN)cc(OC)c1OC` [MESCALINE], the Ki in experiment [4] was 380 nM; in experiment [3], 360 nM. The EC50 in experiment [1] stood at 11300 nM. Moreover, in experiment [2], the Activity amounted to 86%. Further, the ED50 in the experiment filed under Rattus norvegicus turned out to be 34 µmol/kg.
